Data from ChEMBL document CHEMBL1125313, “Analogs of Ac-CCK-7 incorporating dipeptide mimics in place of Met28-Gly29” (J Med Chem, 1992).
Starred links: 1 amine or outer side, 2 acyl side, 3 side chain; linkers in the order of their positions; H or OH if unused. Non-standard residues stand in square brackets, D forms with d. Residues, ends and D or L forms follow the SMILES beside them. Phe(4-SO3H) = N[C@@H](Cc1ccc(S(=O)(=O)O)cc1)C(=O)O; X3 = O=C(C[C@@H]1CCCC[C@@H]1N[*:1])[*:2]; X5 = O=C(C[C@H]1CCCC[C@@H]1N[*:1])[*:2]; X1 = Cc1c(N[*:1])cccc1C(=O)[*:2]; X4 = Cc1ccc(N[*:1])cc1C(=O)[*:2]; 3Abz = Nc1cccc(C(=O)O)c1; 4Abz = Nc1ccc(C(=O)O)cc1; CO = O=C([*:1])[*:2]; Ahx = NCCCCCC(=O)O; Ava = NCCCCC(=O)O; GABA = NCCCC(=O)O; βAla = NCCC(=O)O

How the values were obtained:
[1] = target: T1, Gastrin/cholecystokinin type B receptor (Bos taurus, UniProt P79266); assay: Inhibition of [3H]propionyl-CCK-8 binding to Cholecystokinin type B receptor in bovine striatum; type: tissue-based
T1 sequence (P79266 whole entry): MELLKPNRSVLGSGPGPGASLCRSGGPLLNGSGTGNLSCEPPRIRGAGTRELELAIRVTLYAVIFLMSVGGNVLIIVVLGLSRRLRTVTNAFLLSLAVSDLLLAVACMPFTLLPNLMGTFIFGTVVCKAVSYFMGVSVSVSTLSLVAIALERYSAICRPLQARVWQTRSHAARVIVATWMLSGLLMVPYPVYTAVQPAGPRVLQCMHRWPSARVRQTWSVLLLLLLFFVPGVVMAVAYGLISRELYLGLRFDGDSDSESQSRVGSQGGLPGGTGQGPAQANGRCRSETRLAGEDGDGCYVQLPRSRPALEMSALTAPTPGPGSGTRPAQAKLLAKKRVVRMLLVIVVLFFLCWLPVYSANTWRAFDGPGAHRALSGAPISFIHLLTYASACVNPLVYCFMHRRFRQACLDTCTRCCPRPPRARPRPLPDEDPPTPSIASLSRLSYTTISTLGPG
Outline: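 Frozen bovine striatum homogenized at 0 °C in 10 mM HEPES, 130 mM NaCl, 5 mM MgCl2, pH 7.4. Pellet (48000g) resuspended in same buffer plus PMSF and bacitracin, ~0.26 mg protein per 2 mL. Incubated 30 min at 25 °C with 0.15 nM (final) [propionyl-3H]CCK-8. GF/B filtration, scintillation counting. Nonspecific binding with 1 μM CCK-8. IC50 by log-probit; actives confirmed in duplicate.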

[2] = target: T2, Cholecystokinin receptor type A (Rattus norvegicus, UniProt P30551); assay: The compound was tested in vitro for inhibition of specific [3H]propionyl-CCK-8 binding to cholecystokinin type A receptor in rat pancreatic membranes; type: cell membranes, Membrane
T2 sequence (P30551 whole entry): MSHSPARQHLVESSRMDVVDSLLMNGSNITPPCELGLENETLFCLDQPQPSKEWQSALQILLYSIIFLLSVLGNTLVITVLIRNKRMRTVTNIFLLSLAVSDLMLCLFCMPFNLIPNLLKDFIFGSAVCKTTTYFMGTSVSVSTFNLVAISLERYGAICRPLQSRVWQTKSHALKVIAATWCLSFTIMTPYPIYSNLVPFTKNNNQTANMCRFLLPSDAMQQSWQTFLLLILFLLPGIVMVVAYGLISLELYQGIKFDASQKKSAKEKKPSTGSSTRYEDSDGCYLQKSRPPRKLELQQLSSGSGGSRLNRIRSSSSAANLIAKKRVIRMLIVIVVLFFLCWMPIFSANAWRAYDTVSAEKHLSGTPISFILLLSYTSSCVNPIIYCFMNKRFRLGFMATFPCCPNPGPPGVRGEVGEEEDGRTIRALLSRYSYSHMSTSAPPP
Outline: (§1)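 Fresh pancreas from fasted rats homogenized at 0 °C in 10 mM HEPES, 130 mM NaCl, 5 mM MgCl2, pH 7.4. Pellet (48000g) resuspended in same buffer plus PMSF and bacitracin, ~0.100 mg protein per 1 mL. Incubated 30 min at 25 °C with 0.15 nM (final) [propionyl-3H]CCK-8. Filtered on GF/B and counted. Nonspecific binding with 1 μM CCK-8. IC50 by log-probit; actives confirmed in duplicate.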

Rattus norvegicus [3] = assay: Compound was evaluated for its ability to suppress food intake in one of two meal-fed rats after intraperitoneal administration of 32 ug/kg; type: functional
Outline: (§2)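 Male Sprague-Dawley rats fed in one of two meal models, peptide ip. In "1-2-1" model, rats trained 4 days to eat ground chow 9–10 a.m. and 12–1 p.m., dosed 15 min before first meal, groups of 5–6. Or rats fasted 17 h overnight, given vehicle (100% DMSO) or peptide ip, 0.33 mL/kg, food weighed after 1 h, groups of 5–7. First-hour intake as % of control. ED50 from log-probit analysis; t-test versus controls.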

Rattus norvegicus [4] = assay: Compound was evaluated for its ability to suppress food intake in one of two meal-fed rats after intraperitoneal administration of 10 ug/kg; type: functional; outline: as §2
Rattus norvegicus [5] = assay: Compound was evaluated for its ability to suppress food intake in one of two meal-fed rats after intraperitoneal administration of 3 ug/kg; type: functional; outline: as §2
[6] = Dose which caused 50% inhibition of the control intake was determined by log-probit analysis after intraperitoneal administration (CCK-8 receptor); conditions: Rattus norvegicus
[7] = target: T2, Cholecystokinin receptor type A; assay: The compound was tested in vitro for inhibition of specific [3H]propionyl-CCK-8 binding to Cholecystokinin type A receptor in rat pancreatic membranes; type: cell membranes, Membrane; outline: as §1
Rattus norvegicus [8] = assay: Dose which caused 50% inhibition of the control intake was determined by log-probit analysis after intraperitoneal administration; type: functional; conditions: ip; outline: as §2
Rattus norvegicus [9] = assay: Compound was evaluated for its ability to suppress food intake in one of two meal-fed rats after intraperitoneal administration of 320 ug/kg; type: functional; outline: as §2
Rattus norvegicus [10] = assay: Compound was evaluated for its ability to suppress food intake in one of two meal-fed rats after intraperitoneal administration of 1240 ug/kg; type: functional; outline: as §2
Rattus norvegicus [11] = assay: Compound was evaluated for its ability to suppress food intake in one of two meal-fed rats after intraperitoneal administration of 0.3 ug/kg; type: functional; outline: as §2
Rattus norvegicus [12] = assay: Compound was evaluated for its ability to suppress food intake in one of two meal-fed rats after intraperitoneal administration of 20 ug/kg; type: functional; outline: as §2
Rattus norvegicus [13] = assay: Compound was evaluated for its ability to suppress food intake in one of two meal-fed rats after intraperitoneal administration of 14 ug/kg; type: functional; outline: as §2
Rattus norvegicus [14] = assay: Compound was evaluated for its ability to suppress food intake in one of two meal-fed rats after intraperitoneal administration of […]; type: functional

| SMILES | IC50 [1] [nM] | IC50 [2] [nM] | IC50 [7] [nM] | Control (Rattus norvegicus [3]) [%] | Control (Rattus norvegicus [5]) [%] | ED50 (Rattus norvegicus [8]) [µmol/kg] | Control (Rattus norvegicus [9]) [%] | further results |
| --- | --- | --- | --- | --- | --- | --- | --- | --- |
| CSCC[C@H](NC(=O)[C@H](Cc1ccc(S(=O)(=O)O)cc1)NC(=O)O)C(=O)NCC(=O)N[C@@H](Cc1c[nH]c2ccccc12)C(=O)N[C@@H](CCSC)C(=O)N[C@@H](CC(=O)O)C(=O)N[C@@H](Cc1ccccc1)C(N)=O ({CO}-[Phe(4-SO3H)]MGWMDF-NH2) | 4.4 | 0.6 | – | 6 | 81 | – | – | Control (Rattus norvegicus [4]): 36%; ED50 [6]: 7 µmol/kg |
| CSCC[C@H](NC(=O)[C@H](Cc1c[nH]c2ccccc12)NC(=O)c1cccc(NC(=O)[C@H](Cc2ccc(S(=O)(=O)O)cc2)NC(=O)O)c1)C(=O)N[C@@H](CC(=O)O)C(=O)N[C@@H](Cc1ccccc1)C(N)=O ({CO}-[Phe(4-SO3H)][3Abz]WMDF-NH2) | 0.48 | – | 2.1 | 14 | 52 | 3 | 4 | – |
| CSCC[C@H](NC(=O)[C@H](Cc1c[nH]c2ccccc12)NC(=O)c1ccc(NC(=O)[C@H](Cc2ccc(S(=O)(=O)O)cc2)NC(=O)O)cc1)C(=O)N[C@@H](CC(=O)O)C(=O)N[C@@H](Cc1ccccc1)C(N)=O ({CO}-[Phe(4-SO3H)][4Abz]WMDF-NH2) | 0.085 | – | 1600 | – | – | > 1240 | – | Control (Rattus norvegicus [10]): 75% |
| CSCC[C@H](NC(=O)[C@H](Cc1c[nH]c2ccccc12)NC(=O)c1cccc(NC(=O)[C@H](Cc2ccc(S(=O)(=O)O)cc2)NC(=O)O)c1C)C(=O)N[C@@H](CC(=O)O)C(=O)N[C@@H](Cc1ccccc1)C(N)=O ({CO}-[Phe(4-SO3H)][X1]WMDF-NH2) | 0.91 | – | 2.7 | 44 | – | 24 | 5.9 | Control (Rattus norvegicus [13]): 58%; Control (Rattus norvegicus [14]): 104% |
| CSCC[C@H](NC(=O)[C@H](Cc1c[nH]c2ccccc12)NC(=O)c1cc(NC(=O)[C@H](Cc2ccc(S(=O)(=O)O)cc2)NC(=O)O)ccc1C)C(=O)N[C@@H](CC(=O)O)C(=O)N[C@@H](Cc1ccccc1)C(N)=O ({CO}-[Phe(4-SO3H)][X4]WMDF-NH2) | 5 | – | 73 | – | – | > 320 | 95 | – |

Continued, in another order:

| IC50 [1] [nM] | IC50 [2] [nM] | IC50 [7] [nM] | SMILES | Control (Rattus norvegicus [3]) [%] | Control (Rattus norvegicus [5]) [%] | ED50 (Rattus norvegicus [8]) [µmol/kg] | Control (Rattus norvegicus [9]) [%] | further results |
| --- | --- | --- | --- | --- | --- | --- | --- | --- |
| 1300 | 1200 | – | CSCC[C@H](NC(=O)[C@H](Cc1c[nH]c2ccccc12)NC(=O)CNC(=O)[C@H](Cc1ccc(S(=O)(=O)O)cc1)NC(=O)O)C(=O)N[C@@H](CC(=O)O)C(=O)N[C@@H](Cc1ccccc1)C(N)=O ({CO}-[Phe(4-SO3H)]GWMDF-NH2) | 69 | – | – | – | – |
| 13 | 360 | – | CSCC[C@H](NC(=O)[C@H](Cc1c[nH]c2ccccc12)NC(=O)CCCCCNC(=O)[C@H](Cc1ccc(S(=O)(=O)O)cc1)NC(=O)O)C(=O)N[C@@H](CC(=O)O)C(=O)N[C@@H](Cc1ccccc1)C(N)=O ({CO}-[Phe(4-SO3H)][Ahx]WMDF-NH2) | – | – | – | 80 | – |
| 9 | 22 | – | CSCC[C@H](NC(=O)[C@H](Cc1c[nH]c2ccccc12)NC(=O)CCCCNC(=O)[C@H](Cc1ccc(S(=O)(=O)O)cc1)NC(=O)O)C(=O)N[C@@H](CC(=O)O)C(=O)N[C@@H](Cc1ccccc1)C(N)=O ({CO}-[Phe(4-SO3H)][Ava]WMDF-NH2) | 54 | 102 | – | 9 | – |
| 1.8 | 4.9 | – | CSCC[C@H](NC(=O)[C@H](Cc1c[nH]c2ccccc12)NC(=O)CCCNC(=O)[C@H](Cc1ccc(S(=O)(=O)O)cc1)NC(=O)O)C(=O)N[C@@H](CC(=O)O)C(=O)N[C@@H](Cc1ccccc1)C(N)=O ({CO}-[Phe(4-SO3H)][GABA]WMDF-NH2) | 11 | 69 | – | 1 | Control (Rattus norvegicus [11]): 104%; Control (Rattus norvegicus [12]): 6%; ED50 [6]: 4.7 µmol/kg |
| 3.4 | – | 161 | CSCC[C@H](NC(=O)[C@H](Cc1c[nH]c2ccccc12)NC(=O)C[C@@H]1CCCC[C@@H]1NC(=O)[C@H](Cc1ccc(S(=O)(=O)O)cc1)NC(=O)O)C(=O)N[C@@H](CC(=O)O)C(=O)N[C@@H](Cc1ccccc1)C(N)=O ({CO}-[Phe(4-SO3H)][X3]WMDF-NH2) | – | – | > 320 | 80 | – |
| – | – | 165 | CSCC[C@H](NC(=O)[C@H](Cc1c[nH]c2ccccc12)NC(=O)C[C@H]1CCCC[C@@H]1NC(=O)[C@H](Cc1ccc(S(=O)(=O)O)cc1)NC(=O)O)C(=O)N[C@@H](CC(=O)O)C(=O)N[C@@H](Cc1ccccc1)C(N)=O ({CO}-[Phe(4-SO3H)][X5]WMDF-NH2) | – | – | > 320 | 90 | – |
| 3600 | 10000 | – | CSCC[C@H](NC(=O)[C@H](Cc1c[nH]c2ccccc12)NC(=O)CCNC(=O)[C@H](Cc1ccc(S(=O)(=O)O)cc1)NC(=O)O)C(=O)N[C@@H](CC(=O)O)C(=O)N[C@@H](Cc1ccccc1)C(N)=O ({CO}-[Phe(4-SO3H)][βAla]WMDF-NH2) | 108 | – | – | – | – |
